High-throughput results deposited in PubChem by several laboratories.
Compounds with a hit are over-represented: about 3.5% of the library has one in this group of screens.
pPAFAH FP inh = pPAFAH enzyme inhibitors, primary screen, biochemical, fluorescence polarization, human. Platelet-activating factor acetylhydrolase (Homo sapiens), Q13093. AID 463082, 2010. recombinant pPAFAH, FP-rhodamine probe fluorescence polarization. inhibition, % at 3.39 µM. 330,000 tested, 1.5% active;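 active = inhibition above the mean inhibition across the screen plus 3 SD, cut at about 25% in these data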;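 also: inhibitors block binding of the rhodamine activity-based probe so polarization drops; 0% = enzyme with DMSO and 100% = wells lacking pPAFAH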
PREPL inh = PREPL enzyme inhibitors, primary screen, biochemical, fluorescence polarization. Prolyl endopeptidase-like (Homo sapiens), Q4J6C6. recombinant PREPL, fluorescence polarization activity-based probe. inhibition, % at 5.96 µM. 320,000 tested, 0.68% active; in the data active = inhibition above about 43%;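 also: 0% = enzyme with DMSO and 100% = wells lacking enzyme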
PAFAH2 inh = PAFAH2 enzyme inhibitors, primary screen, biochemical, fluorescence polarization, human | Platelet-activating factor acetylhydrolase 2, cytoplasmic (Homo sapiens), Q99487 | recombinant PAFAH2, FP-rhodamine activity probe | inhibition, % at 3.39 µM | 340,000 tested, 0.99% active;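 active = inhibition above the mean over all tested compounds plus 3 SD, cut at about 30% in these data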;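 also: inhibitors block probe labeling of enzyme so polarization drops; 0% = enzyme with DMSO and 100% = wells lacking PAFAH2 protein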
PAFAH1B2 inh = PAFAH1B2 enzyme inhibitors, primary screen, biochemical, fluorescence polarization, human. Platelet-activating factor acetylhydrolase IB subunit alpha2 (Homo sapiens), P68402. recombinant PAFAH1B2, FP-rhodamine activity probe. inhibition, % at 3.39 µM. 340,000 tested, 1.2% active;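 active = inhibition above the mean of all tested compounds plus 3 SD, cut at about 24% in these data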;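 also: 0% = enzyme with DMSO and 100% = wells lacking PAFAH1B2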
Target sequence (P68402 whole entry, looked up): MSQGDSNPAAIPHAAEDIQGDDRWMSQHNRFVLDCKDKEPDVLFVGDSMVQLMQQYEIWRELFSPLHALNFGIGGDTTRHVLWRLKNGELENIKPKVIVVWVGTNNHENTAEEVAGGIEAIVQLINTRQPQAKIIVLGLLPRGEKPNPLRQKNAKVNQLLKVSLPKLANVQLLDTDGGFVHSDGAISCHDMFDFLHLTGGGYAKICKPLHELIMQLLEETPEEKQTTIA
Apaf1 inhib = inhibitors of human Apaf-1 apoptosome, primary screen, biochemical, DEVD-Rh110 fluorescence, uHTS. Apoptotic protease-activating factor 1 (Homo sapiens), O14727. reconstituted apoptosome caspase-3 activity. inhibition, % at 20 µM. 330,000 tested, 0.71% active; active = inhibition of at least 40% at 20 µM;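 also: plate controls were DMSO wells for no effect and DEVD-CHO caspase inhibitor wells for full effect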
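System: reconstituted apoptosome with Apaf-1, cytochrome c, caspase-9, procaspase-3, dATP; Signal: Rh110 fluorescence intensity; Schedule: 30 min compound preincubation, 50 min activation, room temperature; Reagent: cytochrome c trigger plus (Z-DEVD)2-Rh110 caspase-3 substrate.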
PAFAH1B3 FP inh = PAFAH1B3 enzyme inhibitors, primary screen, biochemical, fluorescence polarization, human. inhibition, % at 3.39 µM. 340,000 tested, 0.28% active. recombinant PAFAH1B3, FP-rhodamine probe. Platelet-activating factor acetylhydrolase IB subunit alpha1 (Homo sapiens), Q15102;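 active = inhibition above the screen-wide average of all tested compounds plus 3 SD, cut at about 25% in these data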;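 also: 0% = enzyme with DMSO only and 100% = wells lacking PAFAH1B3 protein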
Target sequence (Q15102 whole entry, looked up): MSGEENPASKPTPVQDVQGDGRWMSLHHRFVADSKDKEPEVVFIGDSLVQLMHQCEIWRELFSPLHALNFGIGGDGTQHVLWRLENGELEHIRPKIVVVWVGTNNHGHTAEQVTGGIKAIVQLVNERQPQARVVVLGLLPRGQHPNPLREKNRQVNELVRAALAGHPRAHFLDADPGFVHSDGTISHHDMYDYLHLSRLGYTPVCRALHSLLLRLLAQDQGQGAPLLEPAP
pPAFAH FP conf = pPAFAH (PLA2G7) enzyme inhibitors, confirmation, biochemical, fluorescence polarization, human. shares compounds with pPAFAH FP inh. recombinant pPAFAH, FP-Rh probe fluorescence polarization. inhibition, % at 3.39 µM. 2,300 tested, 72% active. AID 463230, 2010;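 active = mean inhibition of the triplicate above the hit cutoff set for the earlier primary screen, cut at about 25% in these data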;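 also: 0% = enzyme with DMSO and 100% = wells lacking pPAFAH enzyme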
Apaf-1 inh conf = Apaf-1 inhibitors, single-dose retest, confirmation, biochemical, fluorescence, DEVD-Rh110, 20 µM; shares compounds with Apaf1 inhib; reconstituted apoptosome, caspase-3 DEVD-Rh110 fluorescence; inhibition, % at 20 µM; 1,800 tested, 25% active; AID 504614, 2011;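 active = mean inhibition of at least 40% at 20 µM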;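 also: plate controls were DMSO wells for no effect and DEVD-CHO caspase inhibitor control wells for full effect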
Rh110 interf inh = Rh110 fluorescence interference by putative Apaf-1 inhibitors, confirmation, artefact control for Apaf-1 inhibitor project, biochemical, 20 µM | shares compounds with Apaf1 inhib | quenched caspase reaction | activation (fluorescence interference), % at 20 µM | 1,800 tested, under 10 active;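 active = signal rise of 40% or more at 20 µM, treated as a fluorescence artifact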
Fluor interf inh = fluorescence interference of Apaf-1 inhibitor hits, dose response, artefact control for Apaf-1 inhibitor project | IC50, µM | fluorescence interference counterscreen, Apaf-1 assay format | shares compounds with Apaf1 inhib | AID 588538, 2011 | 460 tested, under 10 active; call rule not given here
An asterisk follows results filed as active; . = no result given.

SMILES	pPAFAH FP inh	PREPL inh	PAFAH2 inh	PAFAH1B2 inh	Apaf1 inhib	PAFAH1B3 FP inh	Apaf-1 inh conf	Rh110 interf inh	others
COc1ccc(CCNC2CCCCC2)cc1OC	11	8	-1	6	-20	0	.	.
O=[N+]([O-])c1cccc(O)c1	2	-2	4	3	-3	3	.	.
CCCCCn1c(N)c(C(=O)NCCN2CCOCC2)c2nc3ccccc3nc21	8	27	0	1	32	1	.	.
CC1(C)C(C(=O)N2CCN(C(=O)c3ccccc3)CC2)C1(C)C	0	-1	-2	8	1	6	.	.
COC(=O)C1=C(c2ccc(C(C)=O)cc2)C[C@@H]2CC[C@H]1N2C(=O)NCc1ccc2c(c1)OCO2	1	15	3	21	9	0	.	.
Cc1ccc(C(=O)COC(=O)Cc2ccccc2)cc1	8	-9	-1	9	2	1	.	.
COCCOC(=O)c1c(N)n(Cc2ccccc2)c2nc3ccccc3nc12	-4	9	-4	6	83*	7	15	2
NC(N)=N/N=C/c1cn(-c2ccccc2)nc1-c1cccs1	-2	24	1	4	41*	18	14	15
CCCCNc1ccncc1S(=O)(=O)NC(=O)NC(C)C	4	-5	-3	7	0	1	.	.
O=C(c1ccc2nc(-c3ccco3)c(-c3ccco3)nc2c1)N1CCC2(CC1)OCCO2	62*	28	18	14	56*	21	32	2	pPAFAH FP conf=3
O=[N+]([O-])c1ccc(NC2CCN(Cc3ccccc3)CC2)c2ccncc12	6	28	-5	12	74*	12	21	9
CC(C)N1C(=O)/C(=C/C=C/c2ccco2)C(=O)N(Cc2ccco2)C1=O	38*	-6	22	3	26	-1	.	.	pPAFAH FP conf=1
CCOC(=O)C1C(OC(=O)c2ccccc2)CC2CCC1N2C (configuration not stated)	.	.	1	2	.	-2	.	.
COCCCn1c(N)c(C(=O)NCCC(C)C)c2nc3ccccc3nc21	16	18	3	6	91*	21	52*	6	Fluor interf inh=>100
Nc1c(C(=O)NCc2ccco2)c2nc3ccccc3nc2n1Cc1ccc(F)cc1	3	11	2	-1	89*	7	25	12
CC(C)CCn1c(N)c(C(=O)OCC2CCCO2)c2nc3ccccc3nc21 (configuration not stated)	4	17	-5	0	41*	11	18	0
CC(C)CC(C)N (configuration not stated)	-1	-4	6	2	-13	3	.	.
CCC(C)N1C(=O)NC(=O)C2(Cc3c(ccc4ccccc34)N(C)C2)C1=O (configuration not stated)	8	29	8	7	65*	5	30	4
CN(C)[C@@H]1C(=O)C(C(N)=O)=C(O)[C@@]2(O)C(=O)C3=C(O)c4c(O)cccc4[C@@](C)(O)[C@H]3[C@H](O)[C@@H]12	82*	21	64*	35*	3	57*	.	.	pPAFAH FP conf=75*
NP(=O)(OCC(F)(F)F)Oc1cccc2ccccc12 (configuration not stated)	7	-1	-1	19	-11	-3	.	.
O=C1NC(=O)N(Cc2ccco2)C(=O)/C1=C/c1ccc(-c2cccc([N+](=O)[O-])c2)o1	66*	16	37*	4	8	6	.	.	pPAFAH FP conf=36*
COc1ccc(C(Nc2ccccc2)P(=O)(Oc2ccccc2)Oc2ccccc2)cc1 (configuration not stated)	-1	13	4	3	6	10	.	.
CC1CCCN(c2ccc(C(=O)N3CCC4(CC3)OCCO4)cc2[N+](=O)[O-])C1 (configuration not stated)	45*	6	-1	2	15	7	.	.	pPAFAH FP conf=59*
Cc1c(C(=O)N2CCC3(CC2)OCCO3)sc2ncnc(N(C)c3ccccc3)c12	0	14	6	2	16	5	.	.
COc1ccc2c(c1)CC1(CN2C)C(=O)NC(=O)N(CCc2ccccc2)C1=O (configuration not stated)	6	5	10	11	18	12	.	.
SMILES	pPAFAH FP inh	PREPL inh	PAFAH2 inh	PAFAH1B2 inh	Apaf1 inhib	PAFAH1B3 FP inh	Apaf-1 inh conf	Rh110 interf inh	others
CC(C)OC(=O)c1c(N)n(CC2CCCO2)c2nc3ccccc3nc12 (configuration not stated)	2	-4	-3	-2	81*	-3	11	5
COc1cc(C(c2c(C)[nH]n(-c3ccccc3)c2=O)c2c(C)[nH]n(-c3ccccc3)c2=O)cc(OC)c1OC	1	5	11	6	92*	11	62*	-3	Fluor interf inh=>100
COc1ccc(CCNC(=O)c2c(N)n(CCN3CCOCC3)c3nc4ccccc4nc23)cc1OC	12	19	-6	8	3	2	.	.
CCCCOCCCn1c(N)c(C(=O)OCCOC)c2nc3ccccc3nc21	-5	-7	2	4	66*	20	2	12
Cn1c(=O)[nH]c2nncnc2c1=O	3	0	-3	1	68*	5	68*	-2	Fluor interf inh=>100
O=[N+]([O-])c1ccc(NC2CCCC2)c2ccncc12	6	10	-1	0	42*	7	15	2
COC(=O)C1=C(c2cc3ccccc3s2)C[C@@H]2CC[C@H]1N2C(=O)NCCS(C)=O (some centres not stated)	9	6	-1	4	1	4	.	.
